# Sampled rows, rich in hits. Any-hit rate of the full collection: about 5.8%.
# T cruzi growth-1 = T. cruzi intracellular proliferation inhibitors, primary screen, cell-based, beta-gal Tulahuen parasites, NIH3T3 host, luminescence | T. cruzi beta-gal in NIH3T3, GalScreen luminescence, 90 h | 77,000 compounds, 5.9% hits | inhibition, % at 8.34 µM;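 active = mean inhibition above about 93%, with at least 55% of replicates each passing it, limit read from the data, passing the limit was not always enough; inconclusive = only one of those two conditions holds; inactive = neither condition holds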
# IDH1 mut inh = inhibitors of IDH1 R132H reductase, primary screen, biochemical, plate reader, single point | AID 624101, 2012 | inhibition, % at 10 µM | Isocitrate dehydrogenase [NADP] cytoplasmic (Homo sapiens), O75874 | diaphorase/resazurin fluorescence, 60 min | 70,000 compounds, 0.18% hits; in the data active = inhibition above about 34%; inconclusive = no clear call, values can overlap the other calls; inactive = below about 11%
# Pf Dd2 inh = P. falciparum Dd2 growth inhibitors, primary screen, SYBR Green fluorescence, single dose replicates. 72 h; stronger effect = lower value. activity change, % at 10 µM. 94,000 compounds, 2.3% hits; in the data active = activity change below about -80%; inconclusive = no clear call, values can overlap the other calls
# GASC1 inh = inhibitors of GASC-1 (KDM4C) histone demethylase, primary screen, biochemical, single concentration HTS | Lysine-specific demethylase 4C (Homo sapiens), Q9H3R0 | 96,000 compounds, 0.15% hits | GST-KDM4C 2-372, H3K9me3 peptide, LANCE TR-FRET | inhibition, % at 12.5 µM;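 active = mean replicate inhibition above about 25%, with at least 55% of replicates also reaching it, limit read from the data, passing the limit was not always enough; inconclusive = only one of those two conditions met; inactive = neither condition met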
# Target sequence (Q9H3R0 2-372 limits assumed): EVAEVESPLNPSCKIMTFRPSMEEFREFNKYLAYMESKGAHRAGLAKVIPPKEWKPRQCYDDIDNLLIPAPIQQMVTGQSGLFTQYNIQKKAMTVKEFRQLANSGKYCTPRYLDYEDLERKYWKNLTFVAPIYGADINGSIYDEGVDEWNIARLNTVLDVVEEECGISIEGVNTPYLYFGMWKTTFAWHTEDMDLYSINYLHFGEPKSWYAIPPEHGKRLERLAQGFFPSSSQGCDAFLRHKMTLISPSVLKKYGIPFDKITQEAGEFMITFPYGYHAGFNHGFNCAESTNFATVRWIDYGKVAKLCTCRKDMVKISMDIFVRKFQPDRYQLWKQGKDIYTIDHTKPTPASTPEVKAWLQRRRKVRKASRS
#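 System: N-terminal GST-fused human GASC-1 (KDM4C) fragment, residues 2-372; amount: enzyme final amount 10 nM; incubation: reaction 30 min RT, detection step 1 h RT; medium: HEPES buffer, pH 7.5, plus ascorbate; technique: LANCE TR-FRET, Eu antibody, ULight-streptavidin, EDTA, ex 340 nm, em 618/671 nm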
# T cruzi growth-2 = T. cruzi intracellular proliferation inhibitors, confirmation, cell-based, NIH3T3 host, beta-gal parasite, luminescence, cherry-pick. shares compounds with T cruzi growth-1. T. cruzi beta-gal in NIH3T3, GalScreen luminescence, 90 h. inhibition, % at 8.35 µM. 5,600 compounds, 72% hits. AID 651739, 2012;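 active = mean replicate inhibition above about 95% and at least 55% of replicates individually reaching it, limit read from the data; inconclusive = only one of the two criteria is met; inactive = neither criterion is met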
# T cruzi growth-3 = inhibitors of intracellular T. cruzi replication, confirmation, NIH3T3 host cells, beta-gal parasites, cherry-pick, set 2; shares compounds with T cruzi growth-1; T. cruzi beta-gal in NIH3T3, GalScreen luminescence, 90 h; inhibition, % at 2.09 µM; 5,600 compounds, 21% hits; AID 651740, 2012;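 active = mean inhibition above about 95%, with at least 55% of replicates also reaching it, limit read from the data; inconclusive = meets just one of the two conditions; inactive = meets neither condition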
# NIH3T3 tox = cytotoxicity in mouse NIH/3T3 fibroblasts, confirmation, cytotoxicity control for T. cruzi proliferation inhibitor project, cell-based, cherry-pick, single point; cytotoxicity (signal decrease), % at 8.35 µM; 5,600 compounds, 14% hits; AID 651742, 2012; NIH/3T3 viability, CellTiter-Glo ATP luminescence, 90 h; shares compounds with T cruzi growth-1;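 active = mean signal decrease across replicates above about 35% based on untreated-well scatter, with enough replicates individually passing, limit read from the data; inconclusive = no rule stated though some were filed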
# 3T3 cytotox 2 = NIH/3T3 fibroblast cytotoxicity, confirmation, cytotoxicity control, cell-based, cherry-pick, single point, set 2; shares compounds with T cruzi growth-1; NIH/3T3 viability, CellTiter-Glo ATP luminescence, 90 h; inhibition, % at 24.9 µM; 5,600 compounds, 56% hits;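 active = mean loss of cell viability signal at or above a set limit, and enough replicates individually reaching it; inconclusive = meets only the mean limit or only the replicate share; inactive = meets neither condition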
# A number is an active result; . = inactive; ? = inconclusive; / = not tested or not shown; ! = not confirmed by another sample.
SMILES,T cruzi growth-1,IDH1 mut inh,Pf Dd2 inh,GASC1 inh,T cruzi growth-2,T cruzi growth-3,NIH3T3 tox,3T3 cytotox 2
COc1ccccc1C#Cc1ccc([C@H]2[C@H]3CN(S(C)(=O)=O)CCCCN3[C@H]2CO)cc1,.,/,.,.,/,/,/,/
CO[C@@H]1CN(C)C(=O)c2cc(NC(=O)c3ccccc3F)ccc2OC[C@@H](C)N(C(=O)c2ccccc2F)C[C@H]1C,?,.,.,.,.,.,.,.
C[C@@H](NC(=O)C[C@H]1CC[C@H]2[C@@H](COC[C@@H](O)CN2Cc2ccc(C(F)(F)F)cc2)O1)c1ccccc1,?,/,.,.,.,.,.,.
CNC[C@H]1OCc2cnnn2CCCC(=O)N([C@@H](C)CO)C[C@H]1C,120,/,.,.,.,.,.,.
COc1ccc(NC(=O)Nc2ccc3c(c2)C(=O)N([C@@H](C)CO)C[C@H](C)[C@H](CN(C)S(=O)(=O)c2ccc(C)cc2)OCCCC[C@H](C)O3)cc1,104,.,.,.,111,.,.,.
C[C@@H]1CN([C@H](C)CO)C(=O)c2cc(/C=C/c3ccccc3)cnc2O[C@@H]1CN(C)Cc1ccccc1F,116,.,.,.,.,.,.,35
OC[C@H]1[C@H](c2ccc(C#Cc3ccccc3F)cc2)[C@@H]2CN(Cc3cncnc3)CCCCN12,113,/,.,.,99,.,?,106
CCc1cnc(N2[C@H](C#N)[C@@H](c3ccc(C#CC(C)C)cc3)[C@H]2CO)s1,.,/,.,.,/,/,/,/
CC(C)C#Cc1ccc2c(c1)O[C@H](CN(C)C(=O)C1CCCCC1)[C@H](C)CN([C@H](C)CO)S2(=O)=O,100,/,.,.,108,.,.,105
C[C@H](CO)N1C[C@H](C)[C@H](CN(C)S(=O)(=O)c2ccc(Cl)cc2)OCCCC[C@H](C)Oc2ccc(NS(=O)(=O)c3cccs3)cc2C1=O,111.1,/,/,.,96.9,.,.,.
C[C@@H]1CN([C@@H](C)CO)C(=O)c2cc(NC(=O)C3CCCCC3)ccc2O[C@@H]1CN(C)Cc1ccc(Cl)c(Cl)c1,?,.,.,.,103,.,.,39
CC(=O)NC[C@H]1[C@H](c2ccc(-c3cccnc3)cc2)[C@H](CO)N1C(=O)C1CC1,111,/,.,.,.,.,.,.
Cc1ccc(S(=O)(=O)N(C)C[C@H]2OCCCC[C@@H](C)Oc3ccc(NC(=O)C4CCCCC4)cc3C(=O)N([C@H](C)CO)C[C@H]2C)cc1,.,/,.,.,/,/,/,/
C[C@H](CO)N1C[C@H](C)[C@@H](CN(C)S(C)(=O)=O)Oc2ncc(C#Cc3ccccc3F)cc2C1=O,.,.,.,.,/,/,/,/
COC(=O)N(C)C[C@H]1OCc2cn(nn2)CCCC(=O)N([C@@H](C)CO)C[C@H]1C,?,.,.,.,.,.,.,?
CC(C)C1NC(=S)NC2=C1CCCC2 (stereo not given),/,.,/,/,/,/,/,/
CN(C)C(=O)c1ccc(-c2ccc3c(c2)[C@@H]2[C@@H](CCN2C(=O)Cc2ccccn2)[C@H](CO)N3C)cc1,103.6,/,.,.,104.3,.,.,.
C[C@@H]1CN([C@@H](C)CO)C(=O)c2cc(N(C)C)ccc2O[C@@H](C)CCCCO[C@H]1CN(C)Cc1ccc2c(c1)OCO2,105!,/,.,.,.,.,.,.
N#C[C@@H]1N[C@@H](CO)[C@H]1c1ccc(C#Cc2ccc(F)cc2)cc1,?,/,.,.,.,.,.,.
COc1cc(Br)c(S(=O)(=O)NCCOc2ccc(C(C)(C)C)cc2)cc1OC,/,.,/,/,/,/,/,/
COc1cccc(C(=O)Nc2ccc3c(c2)C(=O)N(C)C[C@H](OC)[C@@H](C)CN(CCc2ccccc2)[C@@H](C)CO3)c1,.,.,.,.,/,/,/,/
C[C@H](CO)N1C[C@H](C)[C@@H](CN(C)Cc2ccc(C(=O)Nc3ccccc3N)cc2)Oc2c(NC(=O)c3cnccn3)cccc2C1=O,106,/,-92,.,104,104,.,52
OC[C@H]1[C@@H](c2ccc(C#CC3(O)CCCC3)cc2)[C@@H]2CN(Cc3cncnc3)CCCCN12,.,/,.,.,/,/,/,/
C[C@H]1CN([C@@H](C)CO)C(=O)c2cc(C#CCc3ccccc3)cnc2O[C@@H]1CN(C)Cc1cccc(F)c1,?,.,.,.,.,.,.,104
N#C[C@H]1[C@H](c2ccc(C#CC3CC3)cc2)[C@H](CO)N1S(=O)(=O)c1ccccc1,101,/,.,.,103,109,.,34
SMILES,T cruzi growth-1,IDH1 mut inh,Pf Dd2 inh,GASC1 inh,T cruzi growth-2,T cruzi growth-3,NIH3T3 tox,3T3 cytotox 2
CCC(=O)N1CCCCN2[C@@H](CO)[C@@H](c3ccc(C#Cc4cccnc4)cc3)[C@@H]2C1,111.0,/,.,.,102.0,.,.,.
C[C@H](CO)N1C[C@H](C)[C@H](CN(C)S(=O)(=O)c2ccccc2F)Oc2ncc(C#Cc3ccccc3)cc2C1=O,.,.,.,/,/,/,/,/
CN(C)c1ccc2c3c(ccc(N(C)C)c13)[C@](O)(C(F)(F)F)O[C@]2(O)C(F)(F)F,/,.,/,/,/,/,/,/
COc1ccccc1NC(=O)c1c(NC(=O)c2ccco2)sc(C)c1C,/,.,/,/,/,/,/,/
COc1cccc(S(=O)(=O)N2CCCCN3[C@H](CO)[C@@H](c4ccc(-c5ccccc5)cc4)[C@@H]3C2)c1,.,/,.,.,/,/,/,/
CCc1cnc(N2[C@H](C#N)[C@H](c3ccc(C#CC(C)C)cc3)[C@H]2CO)s1,107,/,.,.,98,108,.,26
COc1ccccc1-c1cnc2c(c1)C(=O)N([C@H](C)CO)C[C@@H](C)[C@@H](CN(C)Cc1cccc(F)c1)O2,.,.,.,.,/,/,/,/
COc1cccc(CN2CCCCN3[C@H](CO)[C@@H](c4ccc(C#Cc5cccnc5)cc4)[C@@H]3C2)c1,116,/,.,.,104,.,.,104
COc1cccc(C(=O)NC2(C(F)(F)F)C(=O)N(CC3CCCO3)C3=C2C(=O)CC(C)(C)C3)c1 (stereo not given),/,.,/,/,/,/,/,/

# Assay outcomes as filed in PubChem.
